# SF1 activator – activates the human nuclear receptor SF-1 | Q13285 | CHO-K1 Gal4-SF-1 LBD luciferase reporter; % increase over DMSO SF-1-specific signal | activation, % at 10 µM | hit rate 1.9% among 65,000 | AID 522;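 active means activation above the mean activation of all tested compounds plus 3 SD, cut at about 50% in these data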
#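 Compound – one dose, 10 µM compound, 1% DMSO · Test system – transient Gal4-SF-1 LBD reporter, CHO-K1 · Input – 4,000 cells in each well · Read-out basis – percent activation relative to DMSO median and mock-transfected background · Replicates – single measurement per compound · Technique – steady-glow luciferase luminescence, read after 15 min reagent incubation · Timing – 20 h compound treatment, 37 °C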
# JNK3 blocker – inhibitors of human JNK3 kinase; P53779; purified JNK3 kinase activity, HTS; inhibition, % at 8 µM; hit rate 0.61% among 60,000; in the data active means inhibition above about 17%;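 further: 0% = DMSO and 100% = reference inhibitor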
# RORA act – activators of human nuclear receptor RORA | hit rate 1.5% among 65,000 | P35398 | CHO-K1 Gal4-RORA LBD luciferase reporter, luminescence; percent increase over mock-subtracted basal signal | activation, % at 10 µM;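 active means activation above the mean of all tested compounds plus 3 SD, cut at about 49% in these data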;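 further: 0% = DMSO-treated RORA cells and 100% = added signal equal to DMSO minus mock-transfected cells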
# Target sequence (P35398 whole entry, looked up, the tested form may be a part): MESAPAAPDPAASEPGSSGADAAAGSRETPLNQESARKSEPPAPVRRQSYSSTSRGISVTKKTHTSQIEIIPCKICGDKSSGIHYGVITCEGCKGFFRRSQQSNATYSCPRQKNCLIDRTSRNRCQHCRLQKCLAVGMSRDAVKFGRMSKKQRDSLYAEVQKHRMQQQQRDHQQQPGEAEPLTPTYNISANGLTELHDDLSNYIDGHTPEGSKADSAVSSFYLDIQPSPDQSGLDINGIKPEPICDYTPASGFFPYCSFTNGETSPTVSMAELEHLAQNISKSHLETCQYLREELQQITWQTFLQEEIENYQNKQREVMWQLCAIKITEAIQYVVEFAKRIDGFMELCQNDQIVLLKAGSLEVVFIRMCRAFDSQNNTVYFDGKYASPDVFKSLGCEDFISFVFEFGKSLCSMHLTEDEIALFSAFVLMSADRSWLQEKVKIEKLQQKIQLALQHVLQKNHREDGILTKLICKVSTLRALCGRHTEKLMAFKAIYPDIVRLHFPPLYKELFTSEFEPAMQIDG
# Calb biofilm kill – kills Candida albicans biofilms. inhibition, % at 6 µM. C. albicans biofilm + clotrimazole, Alamar Blue. hit rate 0.14% among 85,000;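 active means inhibition above 20%; inactive means inhibition below 20%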;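 further: preformed 24 hr biofilms exposed to compound for 48 hr; 0% = biofilm without compound and 100% = blank killed by clotrimazole plus chlorhexidine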
# The depositor's hits bear a star; / = no result shown. Rows were chosen to be rich in hits. Some 2.3% of all compounds tested hit in one or more screens of this group.
SMILES,SF1 activator,JNK3 blocker,RORA act,Calb biofilm kill
CC1CC(C)CN(C(=O)c2ccccc2Nc2ccc(SC(F)F)cc2)C1 (stereo not given),/,/,/,3
CCOc1ccc(NC(=O)CN(c2ccc(OC)cc2)S(C)(=O)=O)cc1,26,6,77*,6
c1ccc(Cn2c(-c3ccco3)nc3nc4ccccc4nc32)cc1,82*,-2,75*,8
CCOC(=O)c1c(C)[nH]sc1=S,-5,19*,-8,/
O=C1c2ccccc2NC(c2ccccn2)N1c1ccc(Cl)cc1 (stereo not given),64*,3,51*,9
Clc1ccc(-n2ncc3c(NCc4ccco4)ncnc32)cc1,76*,-3,65*,3
O=C(c1cnn(-c2nc3ccccc3s2)c1)c1ccccc1O,36,0,52*,/
COc1cc(OC)cc(-c2nc3ccccc3s2)c1,/,/,/,7
Cn1c(Cn2c(=O)sc3ccccc32)nnc1SCC(=O)NC1CCCCC1,3,8,11,21*
CCOC(=O)c1ccc(NC(=O)N2CCc3ccccc32)cc1,61*,1,14,4
Cc1ccccc1CN1CCNC(=O)C1CC(=O)O (stereo not given),-12,-4,-4,28*
O=C(c1ccccc1)N1CCCC(C(=O)N2CCCCCC2)C1 (stereo not given),-12,-1,-20,/
Cc1cc(C)n2nc(C(=O)NCc3ccccc3)cc2n1,7,3,23,8
Cc1ccc(N2C(=O)C(Cl)=C(NCc3ccccc3)C2=O)c(C)c1,/,/,/,2
O=c1c2ccccc2nnn1CSc1nnc(COc2ccc(Cl)cc2)n1Cc1ccco1,56*,0,-11,5
O=C(CSc1ncn[nH]1)Nc1nnc(-c2ccccc2)s1,-16,-3,56*,-2
CCOC(=O)c1ccccc1NC(=O)CSc1nnnn1C1CCCCC1,5,-12,54*,5
COc1ccc(C(=O)Nc2cccc(OC)c2)cc1,81*,5,46,3
O=C(Cc1ccccc1)Nc1nc(-c2cccs2)cs1,44,3,67*,7
O=C(c1ccc2c(c1)OCO2)N1CCc2ccccc2C1,44,3,66*,7
CCOc1ccc(NC(=O)c2cc3n(n2)C(C(F)(F)F)CC(c2ccco2)N3)cc1 (stereo not given),18,6,60*,2
CN(C)c1ccc(/C=N/N2C(=S)SC(C)(C)C2N(O)C(=O)Nc2ccc([N+](=O)[O-])cc2)cc1 (stereo not given),/,/,/,5
CCc1ccc(CNCCSc2nnnn2C)cc1,/,/,/,4
O=C(Nc1ccc(Br)cn1)c1ccc2nccnc2c1,69*,4,44,4
COc1ccc(Cn2c(CCCO)nc3ccccc32)cc1OC,8,-3,21,-2
SMILES,SF1 activator,JNK3 blocker,RORA act,Calb biofilm kill
Cn1c(CSCc2ccc(F)cc2)nnc1SCC(=O)Nc1nccs1,-10,7,8,-2
c1ccc(-c2n[nH]c(-c3ccccn3)n2)nc1,78*,2,24,2
CCOC(=O)C1C(=O)C(C(C)=O)C(=O)CC1CC(C)SCC (stereo not given),/,/,/,2
FC(F)(F)c1cc(-c2ccccc2)nc(N2CCCCCC2)n1,2,-6,-6,-2
Cc1nc(NC(=O)c2ccco2)sc1C(=O)Nc1ccc(Br)cc1,4,-3,23,5
c1ccn2c(SCc3ccc4c(c3)OCO4)nnc2c1,40,3,23,3
CCn1c(NCc2c[nH]c3ccccc23)nc2ccccc21,-8,-5,11,2
O=C(c1cccc(F)c1)N1CCCC(C(=O)N2CCCC2)C1 (stereo not given),-1,35*,0,7
O=C(Nc1nccs1)C1CCN(S(=O)(=O)c2cccnc2)CC1,-9,8,12,21*
Cc1ccc(C(=O)Nc2ncc(Cc3ccccc3)s2)o1,61*,8,-12,1
CC(C)Sc1nnc([C@H](Cc2c[nH]c3ccccc23)NC(=O)OC(C)(C)C)o1,/,/,/,4
CCCC1=C(C(=O)OCC)C(c2ccncc2)n2ncnc2N1 (stereo not given),/,/,/,12
O=C(COc1cccc2cccnc12)Nc1nccs1,48,1,75*,1
COc1ccc(Cn2c(C3CC3)nc3ccc(NC(C)=O)cc3c2=O)cc1,58*,8,77*,5
Cc1sc(NC(=O)c2ccco2)nc1-c1ccccc1,/,/,/,-4
COC(=O)C(NC(=O)c1ccccc1)(Nc1cc(C)cc(C)n1)C(F)(F)F (stereo not given),/,/,/,6
C=CCOn1c(=O)c(C)[n+]([O-])c2ccccc21,0,4,0,5
Cc1cccc2sc(NC(=O)CSCc3ccccc3)nc12,/,/,/,50*
CCOc1ccc(C(=O)Nc2ccc3c(c2)OCCO3)cc1OC,56*,-3,34,/
O=C(Nc1ccccc1)c1cc2ccccc2o1,/,/,/,5
CC(CC(=O)NC1CCCC1)c1ccccc1 (stereo not given),/,/,/,-3
COc1ccc(-n2ncc3c(NCCCN4CCOCC4)ncnc32)cc1,53*,-2,26,5
C=C(C)c1cccc(C(C)(C)NC(=O)N2CCN(C/C=C/c3ccccc3)CC2)c1,/,/,/,4
O=c1oc2c3c4c(cc2cc1-c1nc2ccccc2[nH]1)CCCN4CCC3,44,-3,52*,-1
COc1ccc(Nc2nc(Nc3ccc(OC)cc3)nc(SC3=NCCS3)n2)cc1,/,/,/,0
SMILES,SF1 activator,JNK3 blocker,RORA act,Calb biofilm kill
O=C(Nc1cccnc1)C1(c2ccc(Cl)cc2)CCCC1,/,/,/,2
Cc1ccccc1OCc1nc(-c2ccccc2)no1,71*,-8,34,6
COc1ccc(-c2nnc(SCC(=O)c3cccs3)o2)cc1,42,/,50*,5
COc1ccc(C(=O)CSc2nc3cccnc3n2C)cc1,/,/,/,2
CCN(CC)c1ccc(NC(=O)c2cccnc2)cc1,/,/,/,8
CCCCc1ccc(NC(=O)C2CCCO2)cc1 (stereo not given),33,-3,76*,0
COc1ccc2c(c1OC)C(=O)N(c1cccc(C(F)(F)F)c1)C2,59*,4,30,-3
CN=CC1=C(O)CC(C)(C)CC1=O,6,1,-27,3
CCOC(=O)N1CCN(S(=O)(=O)c2ccc(Br)s2)CC1,-4,-2,0,4
O=C(c1ccccc1)c1cc(F)c(N2CCOCC2)cc1Cl,5,-2,-8,/
CN(C(=O)c1ccco1)c1nnc(C23CC4CC(CC(C4)C2)C3)s1,76*,-4,61*,17
COc1ccc(Nc2nc(N)nc(CSc3n[nH]c(-c4ccccc4)n3)n2)cc1,10,-3,0,/
O=C(NC1CCCCC1)C1CC=CCC1C(=O)OCC(Cl)=C(Cl)Cl (stereo not given),/,/,/,5
CCC(c1nnnn1C(C)(C)C)N1CCN(c2cc(Cl)ccc2C)CC1 (stereo not given),-9,5,3,3
CC(C)NC(=O)COc1ccc(Cl)cc1Cl,/,/,/,-2
